Results: ChEMBL document CHEMBL4007405 (J Med Chem, 2017)
Activity calls are given as the source filed them. The calls are words filed in the database; no cut-off is given here. Positions of bridges follow the written chain, without caps; N, C: chain ends. Residues, ends and D or L forms follow the SMILES beside them.

Key:
[1] = target: T1, Lethal factor (Bacillus anthracis) (UniProt P15917); assay: (§1) Inhibition of Bacillus anthracis lethal factor protease preincubated for 30 mins prior to addition of substrate containing fluorescent proteins CyPet and YPet measured every 2 mins for 3 hrs by FRET assay
T1 sequence (whole entry): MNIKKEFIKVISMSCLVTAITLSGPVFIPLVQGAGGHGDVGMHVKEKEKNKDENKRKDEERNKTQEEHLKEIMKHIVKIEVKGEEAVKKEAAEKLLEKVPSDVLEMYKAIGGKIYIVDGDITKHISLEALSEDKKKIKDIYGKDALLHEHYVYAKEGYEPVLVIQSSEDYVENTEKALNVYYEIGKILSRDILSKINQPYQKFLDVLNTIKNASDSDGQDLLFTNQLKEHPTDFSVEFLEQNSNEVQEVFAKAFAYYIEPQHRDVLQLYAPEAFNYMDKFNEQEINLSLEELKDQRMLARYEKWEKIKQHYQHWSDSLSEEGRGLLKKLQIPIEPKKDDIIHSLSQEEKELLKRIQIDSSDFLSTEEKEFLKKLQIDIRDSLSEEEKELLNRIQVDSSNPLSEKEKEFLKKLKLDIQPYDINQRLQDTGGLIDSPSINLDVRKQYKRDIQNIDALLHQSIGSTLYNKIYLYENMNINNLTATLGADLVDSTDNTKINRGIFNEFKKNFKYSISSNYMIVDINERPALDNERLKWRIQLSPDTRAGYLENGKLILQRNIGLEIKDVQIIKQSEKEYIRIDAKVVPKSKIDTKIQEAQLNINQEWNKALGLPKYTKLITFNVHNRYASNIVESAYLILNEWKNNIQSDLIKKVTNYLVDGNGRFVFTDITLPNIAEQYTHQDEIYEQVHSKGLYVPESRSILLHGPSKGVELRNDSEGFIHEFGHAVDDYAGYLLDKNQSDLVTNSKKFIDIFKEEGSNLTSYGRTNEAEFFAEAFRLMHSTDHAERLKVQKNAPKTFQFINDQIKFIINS
Summary of the method: (§2)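 Preincubated with peptide from 1 nM to 10 μM for 30 min at room temperature. CyPet–YPet substrate (LF consensus sequence with (GGS)6 linkers) then added to a final 10 nM. FRET read every 2 min for 3 h with excitation at 405 nm and emission ratio It/I0 at 535 nm. Initial velocities fitted to log(inhibitor)–response with variable Hill slope. Run in triplicate.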

[2] = target: T1, Lethal factor (Bacillus anthracis); assay: Inhibition of Bacillus anthracis lethal factor protease up to 10 uM preincubated for 30 mins prior to addition of substrate containing fluorescent proteins CyPet and YPet measured every 2 mins for 3 hrs by FRET assay; summary of the method: as §2
[3] = tested on: HeLa; assay: Cytotoxicity against human HeLa cells up to 100 uM after 48 hrs by MTT assay; type: cell-based
Summary of the method: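 HeLa cells grown in DMEM with 10% FBS, penicillin and streptomycin at 37° C, 5% CO2. About 3 × 10^3 cells per well were seeded for 24 h, washed with PBS, then exposed to peptides in DMEM/10% FBS for 48 h at 37° C. MTT was added for 2 h and formazan dissolved in DMSO. Absorbance read at 595 nm with 670 nm background subtracted.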

[4] = target: T2, Lethal factor (Bacillus anthracis, UniProt P15917)
T2 sequence (P15917 whole entry): T1 sequence (whole entry)

[5] = target: T2, Lethal factor; assay: as §1; summary of the method: as §2

SMILES	inhibition [1]	other results
C[C@@H](O)[C@@H]1NC(=O)[C@@H]2CSSC[C@H](NC(=O)[C@H](Cc3ccccc3)NC(=O)CNC(=O)[C@H](CCCNC(=N)N)NC1=O)C(=O)N[C@@H](CCCNC(=N)N)C(=O)N[C@H]1CSSC[C@H](NC(=O)[C@H](CCCNC(=N)N)NC(=O)[C@@H]3CSSC[C@H](NC(=O)[C@H](Cc4c[nH]c5ccccc45)NC1=O)C(=O)N[C@@H](CCCNC(=N)N)C(=O)N[C@@H](CCCNC(=N)N)C(=O)N[C@@H](CCCNC(=N)N)C(=O)N[C@@H](Cc1c[nH]c4ccccc14)C(=O)N3)C(=O)N[C@@H](Cc1c[nH]c3ccccc13)C(=O)N2 (cyclo(CRCWCRRRWCRCWCTRGF); disulfide 1-14, 3-12, 5-10)	Dose-dependent effect	
CC[C@H](C)[C@@H]1NC(=O)[C@H](CS)NC(=O)[C@H](CCCNC(=N)N)NC(=O)[C@H](CS)NC(=O)[C@H](C(C)C)NC(=O)CNC(=O)[C@H](CCCNC(=N)N)NC(=O)[C@H](CCCNC(=N)N)NC(=O)[C@H](CS)NC(=O)[C@H](CC(C)C)NC(=O)[C@H](CS)NC(=O)[C@H](CCCNC(=N)N)NC(=O)[C@H](CS)NC(=O)[C@H](Cc2ccccc2)NC(=O)CNC(=O)[C@H](CCCNC(=N)N)NC(=O)[C@H]([C@@H](C)O)NC(=O)[C@H](CS)NC1=O (cyclo(CICTRGFCRCLCRRGVCR))		inhibition [2]: inactive
N=C(N)NCCC[C@@H]1NC(=O)[C@H](CCCNC(=N)N)NC(=O)[C@@H]2CSSC[C@H](NC(=O)[C@H](Cc3c[nH]c4ccccc34)NC(=O)[C@H](CCCNC(=N)N)NC1=O)C(=O)N[C@@H](CCCNC(=N)N)C(=O)N[C@H]1CSSC[C@H](NC(=O)[C@H](CCCNC(=N)N)NC(=O)[C@@H]3CSSC[C@H](NC(=O)[C@H](Cc4c[nH]c5ccccc45)NC1=O)C(=O)N[C@@H](CCCNC(=N)N)C(=O)N[C@@H](CCCNC(=N)N)C(=O)N[C@@H](CCCNC(=N)N)C(=O)N[C@@H](Cc1c[nH]c4ccccc14)C(=O)N3)C(=O)N[C@@H](Cc1c[nH]c3ccccc13)C(=O)N2 (cyclo(CRCWCRRRWCRCWCRRRW); disulfide 1-14, 3-12, 5-10)	Dose-dependent effect	Activity [3]: Non-Toxic; IC50 [4]: 250 nM
C[C@@H](O)[C@@H]1NC(=O)[C@@H]2CSSC[C@H](NC(=O)[C@H](Cc3c[nH]c4ccccc34)NC(=O)CNC(=O)[C@H](CCCNC(=N)N)NC1=O)C(=O)N[C@@H](CCCNC(=N)N)C(=O)N[C@H]1CSSC[C@H](NC(=O)[C@H](CCCNC(=N)N)NC(=O)[C@@H]3CSSC[C@H](NC(=O)[C@H](Cc4c[nH]c5ccccc45)NC1=O)C(=O)N[C@@H](CCCNC(=N)N)C(=O)N[C@@H](CCCNC(=N)N)C(=O)N[C@@H](CCCNC(=N)N)C(=O)N[C@@H](Cc1c[nH]c4ccccc14)C(=O)N3)C(=O)N[C@@H](Cc1c[nH]c3ccccc13)C(=O)N2 (cyclo(CRCWCRRRWCRCWCTRGW); disulfide 1-14, 3-12, 5-10)	Dose-dependent effect	
CC[C@H](C)[C@@H]1NC(=O)[C@@H]2CSSC[C@H](NC(=O)[C@H](CC(=O)O)NC(=O)[C@@H]3CSSC[C@H](NC1=O)C(=O)N[C@@H]([C@@H](C)O)C(=O)N[C@@H](CCCNC(=N)N)C(=O)NCC(=O)N[C@@H](Cc1ccccc1)C(=O)N3)C(=O)N[C@@H](CC(C)C)C(=O)N[C@H]1CSSC[C@H](NC(=O)[C@H](C(C)C)NC(=O)CNC(=O)[C@H](CCCNC(=N)N)NC(=O)[C@H](CCCNC(=N)N)NC1=O)C(=O)N[C@@H](CCCNC(=N)N)C(=O)N2 (cyclo(CDCLCRRGVCRCICTRGF); disulfide 1-14, 3-12, 5-10)	Dose-dependent effect	
CC[C@H](C)[C@@H]1NC(=O)[C@@H]2CSSC[C@H](NC(=O)[C@H](CCCNC(=N)N)NC(=O)[C@@H]3CSSC[C@H](NC1=O)C(=O)N[C@@H]([C@@H](C)O)C(=O)N[C@@H](CCC(=O)O)C(=O)NCC(=O)N[C@@H](Cc1ccccc1)C(=O)N3)C(=O)N[C@@H](CC(C)C)C(=O)N[C@H]1CSSC[C@H](NC(=O)[C@H](C(C)C)NC(=O)CNC(=O)[C@H](CCCNC(=N)N)NC(=O)[C@H](CCCNC(=N)N)NC1=O)C(=O)N[C@@H](CCCNC(=N)N)C(=O)N2 (cyclo(CICTEGFCRCLCRRGVCR); disulfide 1-10, 3-8, 12-17)	Dose-dependent effect	IC50 [5]: 3500 nM
C[C@@H](O)[C@@H]1NC(=O)[C@@H]2CSSC[C@H](NC(=O)[C@H](Cc3c[nH]c4ccccc34)NC(=O)[C@H](CCCNC(=N)N)NC(=O)[C@H](CCCNC(=N)N)NC1=O)C(=O)N[C@@H](CCCNC(=N)N)C(=O)N[C@H]1CSSC[C@H](NC(=O)[C@H](CCCNC(=N)N)NC(=O)[C@@H]3CSSC[C@H](NC(=O)[C@H](Cc4c[nH]c5ccccc45)NC1=O)C(=O)N[C@@H](CCCNC(=N)N)C(=O)N[C@@H](CCCNC(=N)N)C(=O)N[C@@H](CCCNC(=N)N)C(=O)N[C@@H](Cc1c[nH]c4ccccc14)C(=O)N3)C(=O)N[C@@H](Cc1c[nH]c3ccccc13)C(=O)N2 (cyclo(CRCWCRRRWCRCWCTRRW); disulfide 1-14, 3-12, 5-10)	Dose-dependent effect	
CC[C@H](C)[C@@H]1NC(=O)[C@@H]2CSSC[C@H](NC(=O)[C@H](CCCNC(=N)N)NC(=O)[C@@H]3CSSC[C@H](NC1=O)C(=O)N[C@@H]([C@@H](C)O)C(=O)N[C@@H](CCCNC(=N)N)C(=O)NCC(=O)N[C@@H](Cc1ccccc1)C(=O)N3)C(=O)N[C@@H](Cc1c[nH]c3ccccc13)C(=O)N[C@H]1CSSC[C@H](NC(=O)[C@H](Cc3c[nH]c4ccccc34)NC(=O)[C@H](CCCNC(=N)N)NC(=O)[C@H](CCCNC(=N)N)NC(=O)[C@H](CCCNC(=N)N)NC1=O)C(=O)N[C@@H](CCCNC(=N)N)C(=O)N2 (cyclo(CICTRGFCRCWCRRRWCR); disulfide 1-10, 3-8, 12-17)	Dose-dependent effect	
CC[C@H](C)[C@@H]1NC(=O)[C@@H]2CSSC[C@H](NC(=O)[C@H](CCCNC(=N)N)NC(=O)[C@@H]3CSSC[C@H](NC1=O)C(=O)N[C@@H]([C@@H](C)O)C(=O)N[C@@H](CCCNC(=N)N)C(=O)NCC(=O)N[C@@H](Cc1ccccc1)C(=O)N3)C(=O)N[C@@H](CC(C)C)C(=O)N[C@H]1CSSC[C@H](NC(=O)[C@H](Cc3c[nH]c4ccccc34)NC(=O)CNC(=O)[C@H](CCCNC(=N)N)NC(=O)[C@H](CCCNC(=N)N)NC1=O)C(=O)N[C@@H](CCCNC(=N)N)C(=O)N2 (cyclo(CICTRGFCRCLCRRGWCR); disulfide 1-10, 3-8, 12-17)	Dose-dependent effect	
CC[C@H](C)[C@@H]1NC(=O)[C@@H]2CSSC[C@H](NC(=O)[C@H](CCCNC(=N)N)NC(=O)[C@@H]3CSSC[C@H](NC1=O)C(=O)N[C@@H]([C@@H](C)O)C(=O)N[C@@H](CCCNC(=N)N)C(=O)NCC(=O)N[C@@H](Cc1ccccc1)C(=O)N3)C(=O)N[C@@H](CC(C)C)C(=O)N[C@H]1CSSC[C@H](NC(=O)[C@H](Cc3c[nH]c4ccccc34)NC(=O)[C@H](CCCNC(=N)N)NC(=O)[C@H](CCCNC(=N)N)NC(=O)[C@H](CCCNC(=N)N)NC1=O)C(=O)N[C@@H](CCCNC(=N)N)C(=O)N2 (cyclo(CICTRGFCRCLCRRRWCR); disulfide 1-10, 3-8, 12-17)	Dose-dependent effect	
CC(C)C[C@@H]1NC(=O)[C@@H]2CSSC[C@H](NC(=O)[C@H](CCCNC(=N)N)NC(=O)[C@@H]3CSSC[C@H](NC1=O)C(=O)N[C@@H](CCCNC(=N)N)C(=O)N[C@@H](CCCNC(=N)N)C(=O)NCC(=O)N[C@@H](C(C)C)C(=O)N3)C(=O)N[C@@H](Cc1c[nH]c3ccccc13)C(=O)N[C@H]1CSSC[C@H](NC(=O)[C@H](Cc3ccccc3)NC(=O)CNC(=O)[C@H](CCCNC(=N)N)NC(=O)[C@H]([C@@H](C)O)NC1=O)C(=O)N[C@@H](CCCNC(=N)N)C(=O)N2 (cyclo(CLCRRGVCRCWCTRGFCR); disulfide 1-10, 3-8, 12-17)	Dose-dependent effect	IC50 [5]: 205 nM
